Source: ChEMBL document CHEMBL4665761, “Optimizing the Benefit/Risk of Acetyl-CoA Carboxylase Inhibitors through Liver Targeting” (J Med Chem, 2020)
Values after ≈ are worked out from the molar mass of the structure shown. Active and inactive are the calls of the source. The calls are words filed in the database; no cut-off is given here.

Assays:
[1] = Apparent permeability in MCDKII-LE cells at 2 uM incubated for 30 mins; assay type: ADME, cell-based, Canis lupus familiaris, MDCKII-LE; details: dog, MDCK
Method in brief: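 MDCK-LE (low-efflux) cell monolayers with a 30 min pre-incubation. Read-out is apparent passive permeability (Papp, 10^-6 cm/s).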

Acetyl-CoA carboxylase 2 = Acetyl-CoA carboxylase 2 (Homo sapiens, UniProt O00763); assay: Inhibition of recombinant human ACC2 using acetyl coA as substrate incubated for 1 hr by transcreener fluorescence polarization assay
Method in brief: (§1)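 Recombinant human enzyme, Transcreener assay run per an earlier protocol. IC50 is the geometric mean of at least three replicates, also given as pIC50 ± SD.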

Acetyl-CoA carboxylase 1 = Acetyl-CoA carboxylase 1 (Homo sapiens, UniProt Q13085); assay: Inhibition of recombinant human ACC1 using acetyl coA as substrate incubated for 1 hr by transcreener fluorescence polarization assay; method in brief: as §1
[2] = Ratio of drug uptake in Wistar-Hannover rat unbound liver to plasma concentration at 10 mg/kg, po hydrochloride salt form of compound after 6 hrs by LC/MS-MS analysis; assay type: ADME, organism-based; details: liver and plasma
Method in brief: (§2)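 Male Wistar-Hannover rats (n = 2 or 3) dosed orally as a suspension in 0.5% methyl cellulose with 0.1% Tween 80. Plasma and liver sampled 6 h post-dose. Kp is total liver/plasma; Kpu,u uses unbound fractions from equilibrium dialysis of plasma and liver.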

[3] = Drug uptake in Wistar-Hannover rat liver at 10 mg/kg, po using hydrochloride salt form of compound after 6 hrs by LC/MS-MS analysis; assay type: ADME, organism-based; details: read-out: Drug uptake
Method in brief: (§3)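 Male Wistar-Hannover rats, n = 2 or 3, given an oral suspension in 0.5% methyl cellulose with 0.1% Tween 80; one compound was dosed as the HCl salt. Total plasma and liver concentrations were measured 6 h post-dose. Kp = liver/plasma total concentration. Kpu,u uses fu values from equilibrium dialysis.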

[4] = Ratio of drug uptake in Wistar-Hannover rat liver to plasma at 10 mg/kg, po hydrochloride salt form of compound after 6 hrs by LC/MS-MS analysis; assay type: ADME, organism-based; details: liver and plasma; method in brief: as §2
[5] = Drug uptake in Wistar-Hannover rat assessed as plasma concentration at 10 mg/kg, po hydrochloride salt form of compound after 6 hrs by LC/MS-MS analysis; assay type: ADME, organism-based; method in brief: as §3
[6] = Thermodynamic solubility of the compound at pH 7.4 after 24 hrs; assay type: physicochemical; details: buffer, read-out: Therm_solubility
[7] = Thermodynamic solubility of the compound at pH 1.2 after 24 hrs; assay type: physicochemical; details: buffer, read-out: Therm_solubility
[8] = Thermodynamic solubility of the compound at pH 6.5 after 24 hrs; assay type: physicochemical; details: buffer, read-out: Therm_solubility
[9] = AUC (0 to 24 hrs) in Wistar-Hannover rat plasma at 1 mg/kg, iv and measured up to 24 hrs by LC/MS-MS analysis; assay type: ADME, organism-based; set-up: route intravenous, dose 1 mg/kg, time <=24
Method in brief: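 Male Wistar-Hannover rats (240–350 g) with jugular vein cannulas were given 1 mg/kg IV at 2 mL/kg. Vehicle, depending on compound, was 10% DMSO/90% of 20% sulfobutylether-β-cyclodextrin in water or 10% DMSO/30% PEG400/60% water. AUC0–24 came from plasma concentration–time data by the linear trapezoidal rule, averaged for n = 2. Lower detection limit was 1 ng/mL.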

[10] = Cmax in Wistar-Hannover rat plasma at 4 mg/kg, po and measured up to 24 hrs by LC/MS-MS analysis; assay type: ADME, organism-based; set-up: route oral, dose 4 mg/kg, time <=24
[11] = Half life in Wistar-Hannover rat plasma at 1 mg/kg, iv and measured up to 24 hrs by LC/MS-MS analysis; assay type: ADME, organism-based
Method in brief: (§4)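 Male Wistar-Hannover rats (240–350 g) with jugular vein cannulas, dosed 1 mg/kg IV (2 mL/kg) or PO. IV vehicle was 10% DMSO/90% of 20% sulfobutylether-β-cyclodextrin in water, or 10% DMSO/30% PEG400/60% water. Plasma was analysed by LC-MS/MS. Parameters come from plasma concentration–time data, n = 2: Cmax observed directly, AUC0-24 by the linear trapezoidal rule, CL = IV dose/AUC, Vss = dose/(AUC × elimination rate constant).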

[12] = Apparent volume of distribution at steady state in Wistar-Hannover rat plasma at 1 mg/kg, iv and measured up to 24 hrs by LC/MS-MS analysis; assay type: ADME, organism-based; details: read-out: Vdss(app); method in brief: as §4
[13] = Clearance in Wistar-Hannover rat plasma at 1 mg/kg, iv and measured up to 24 hrs by LC/MS-MS analysis; assay type: ADME, organism-based; method in brief: as §4
OATP1B3 = biological target: T1, OATP1B3 (Homo sapiens, UniProt Q9NPD5); assay: Substrate activity at human OATP1B3 stably expressed in HEK293 cells assessed as ratio of total to passive cellular uptake at 1 to 3 uM incubated for 0.5 to 4 mins by LC/MS-MS analysis; assay type: ADME, cell-based; details: HEK293 cells stably expressing human OATP1B3, dose 1-3 µM, time 0.5-4 min
T1 sequence (Q9NPD5 whole entry): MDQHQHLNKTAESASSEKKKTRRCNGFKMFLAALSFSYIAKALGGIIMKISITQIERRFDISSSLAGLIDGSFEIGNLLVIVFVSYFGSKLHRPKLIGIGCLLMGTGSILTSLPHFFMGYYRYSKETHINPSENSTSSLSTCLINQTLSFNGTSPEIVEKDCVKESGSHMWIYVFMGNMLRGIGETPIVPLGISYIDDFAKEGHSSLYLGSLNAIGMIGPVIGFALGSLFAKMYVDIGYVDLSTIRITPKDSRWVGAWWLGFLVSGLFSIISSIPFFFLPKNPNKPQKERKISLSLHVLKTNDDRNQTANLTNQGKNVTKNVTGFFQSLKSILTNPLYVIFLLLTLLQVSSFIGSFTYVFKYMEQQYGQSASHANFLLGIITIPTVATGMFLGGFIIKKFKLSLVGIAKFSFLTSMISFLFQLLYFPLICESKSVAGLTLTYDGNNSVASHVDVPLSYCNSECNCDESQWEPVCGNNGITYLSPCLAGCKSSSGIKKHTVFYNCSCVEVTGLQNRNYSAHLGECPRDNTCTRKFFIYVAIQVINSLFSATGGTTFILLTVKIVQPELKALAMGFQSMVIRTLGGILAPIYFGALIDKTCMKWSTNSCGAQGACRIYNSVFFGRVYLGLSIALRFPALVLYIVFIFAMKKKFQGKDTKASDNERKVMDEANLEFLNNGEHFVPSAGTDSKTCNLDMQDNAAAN
Method in brief: (§5)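 Stably transfected HEK293 cells and wild-type parental cells, cultured to confluency in DMEM with 10% heat-inactivated FBS and 5 µg/mL blasticidin. Uptake at 1–3 µM in HBSS/20 mM HEPES pH 7.4, 37 °C, 0.5–4.0 min. Cells washed in ice-cold buffer, lysed in MeOH, quantified by LC-MS/MS and normalized to protein. Ratio is transfected/parental uptake; >2 denotes substrate.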

OATP1B1 = biological target: T2, OATP1B1 (Homo sapiens, UniProt Q9Y6L6); assay: Substrate activity at human OATP1B1 stably expressed in HEK293 cells assessed as ratio of total to passive cellular uptake at 1 to 3 uM incubated for 0.5 to 4 mins by LC/MS-MS analysis; assay type: ADME, cell-based; details: HEK293 cells stably expressing human OATP1B1, dose 1-3 µM, time 0.5-4 min; method in brief: as §5
T2 sequence (Q9Y6L6 whole entry): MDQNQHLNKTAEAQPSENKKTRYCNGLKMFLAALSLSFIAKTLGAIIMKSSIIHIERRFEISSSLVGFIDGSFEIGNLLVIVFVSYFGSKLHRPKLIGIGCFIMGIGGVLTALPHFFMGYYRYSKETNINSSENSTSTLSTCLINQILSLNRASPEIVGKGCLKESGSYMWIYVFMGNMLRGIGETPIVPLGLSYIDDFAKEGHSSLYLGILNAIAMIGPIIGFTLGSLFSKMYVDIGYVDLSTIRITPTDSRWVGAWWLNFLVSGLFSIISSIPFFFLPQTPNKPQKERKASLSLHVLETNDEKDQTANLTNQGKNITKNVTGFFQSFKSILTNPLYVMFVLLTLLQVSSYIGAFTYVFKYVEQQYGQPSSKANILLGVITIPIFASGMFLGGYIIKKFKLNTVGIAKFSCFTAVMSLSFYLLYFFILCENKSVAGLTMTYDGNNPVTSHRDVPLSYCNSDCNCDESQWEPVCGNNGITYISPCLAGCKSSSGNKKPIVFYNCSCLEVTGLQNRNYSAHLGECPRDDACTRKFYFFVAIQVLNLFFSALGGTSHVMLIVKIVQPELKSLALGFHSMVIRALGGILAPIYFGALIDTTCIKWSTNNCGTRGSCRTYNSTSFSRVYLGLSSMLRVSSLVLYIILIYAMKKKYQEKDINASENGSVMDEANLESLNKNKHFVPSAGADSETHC

[14] = Metabolic intrinsic clearance in human hepatocytes assessed per million cells incubated for 2 hrs; assay type: ADME, cell-based, Hepatocyte; details: read-out: CLH
Method in brief: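 Cryopreserved human hepatocytes incubated for 2 h. In vitro half-lives scaled to intrinsic clearance, expressed per 10^6 cells.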

[15] = Octanol-water partition coefficient, logD of compound at pH 7.4 at 0.5 to 2 mg incubated for 1 hr by HPLC based shake-flask method; assay type: physicochemical; details: dose 0.5-2 mg
Method in brief: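 Shake-flask octanol/water partition at pH 7.4.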

[16] = Fraction unbound in rat liver by equilibrium dialysis method
Rattus norvegicus [17] = species on record: Rattus norvegicus; assay: Fraction unbound in rat plasma by equilibrium dialysis method
Rattus norvegicus [18] = assay: Effect on triglyceride accumulation in Sprague-Dawley rat high fat dietary model at 10 mg/kg, po assessed as reduction in triglyceride level after 42 days by XPT clinical analyzer; assay type: functional, organism-based; details: time 42.0 day
Method in brief: (§6)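 High-fat-diet-fed Sprague-Dawley rats dosed orally for 42 days, with chow-fed and vehicle controls, n = 10 per group. Read-out is hepatic triglyceride, reported as mean ± SEM.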

Rattus norvegicus [19] = assay: Effect on triglyceride accumulation in po dosed Sprague-Dawley rat high fat dietary model assessed as reduction in triglyceride level after 42 days by XPT clinical analyzer; assay type: functional, organism-based; details: time 42.0 day; method in brief: as §6
Rattus norvegicus [20] = assay: Inhibition of DNL in po dosed Sprague-Dawley rat assessed as reduction in DNL level in liver pretreated with one hr followed by [14C]-acetate treatment and measured after 1 hr; assay type: functional, organism-based
Method in brief: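 Sprague-Dawley rats given single oral doses of 0.03–300 mg/kg in 0.5% methyl cellulose vehicle, n = 16 per dose. Read-out is incorporation of 14C-acetate into lipids in liver, bone marrow and lung, measured at 2 h post-dose relative to vehicle. Data are mean ± SEM. EC50 is reported with a 95% confidence interval.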

Homo sapiens = species on record: Homo sapiens; assay: Inhibition of ACC (unknown origin) at 100 uM

Chain of Acetyl-CoA carboxylase 2 (O00763 whole entry): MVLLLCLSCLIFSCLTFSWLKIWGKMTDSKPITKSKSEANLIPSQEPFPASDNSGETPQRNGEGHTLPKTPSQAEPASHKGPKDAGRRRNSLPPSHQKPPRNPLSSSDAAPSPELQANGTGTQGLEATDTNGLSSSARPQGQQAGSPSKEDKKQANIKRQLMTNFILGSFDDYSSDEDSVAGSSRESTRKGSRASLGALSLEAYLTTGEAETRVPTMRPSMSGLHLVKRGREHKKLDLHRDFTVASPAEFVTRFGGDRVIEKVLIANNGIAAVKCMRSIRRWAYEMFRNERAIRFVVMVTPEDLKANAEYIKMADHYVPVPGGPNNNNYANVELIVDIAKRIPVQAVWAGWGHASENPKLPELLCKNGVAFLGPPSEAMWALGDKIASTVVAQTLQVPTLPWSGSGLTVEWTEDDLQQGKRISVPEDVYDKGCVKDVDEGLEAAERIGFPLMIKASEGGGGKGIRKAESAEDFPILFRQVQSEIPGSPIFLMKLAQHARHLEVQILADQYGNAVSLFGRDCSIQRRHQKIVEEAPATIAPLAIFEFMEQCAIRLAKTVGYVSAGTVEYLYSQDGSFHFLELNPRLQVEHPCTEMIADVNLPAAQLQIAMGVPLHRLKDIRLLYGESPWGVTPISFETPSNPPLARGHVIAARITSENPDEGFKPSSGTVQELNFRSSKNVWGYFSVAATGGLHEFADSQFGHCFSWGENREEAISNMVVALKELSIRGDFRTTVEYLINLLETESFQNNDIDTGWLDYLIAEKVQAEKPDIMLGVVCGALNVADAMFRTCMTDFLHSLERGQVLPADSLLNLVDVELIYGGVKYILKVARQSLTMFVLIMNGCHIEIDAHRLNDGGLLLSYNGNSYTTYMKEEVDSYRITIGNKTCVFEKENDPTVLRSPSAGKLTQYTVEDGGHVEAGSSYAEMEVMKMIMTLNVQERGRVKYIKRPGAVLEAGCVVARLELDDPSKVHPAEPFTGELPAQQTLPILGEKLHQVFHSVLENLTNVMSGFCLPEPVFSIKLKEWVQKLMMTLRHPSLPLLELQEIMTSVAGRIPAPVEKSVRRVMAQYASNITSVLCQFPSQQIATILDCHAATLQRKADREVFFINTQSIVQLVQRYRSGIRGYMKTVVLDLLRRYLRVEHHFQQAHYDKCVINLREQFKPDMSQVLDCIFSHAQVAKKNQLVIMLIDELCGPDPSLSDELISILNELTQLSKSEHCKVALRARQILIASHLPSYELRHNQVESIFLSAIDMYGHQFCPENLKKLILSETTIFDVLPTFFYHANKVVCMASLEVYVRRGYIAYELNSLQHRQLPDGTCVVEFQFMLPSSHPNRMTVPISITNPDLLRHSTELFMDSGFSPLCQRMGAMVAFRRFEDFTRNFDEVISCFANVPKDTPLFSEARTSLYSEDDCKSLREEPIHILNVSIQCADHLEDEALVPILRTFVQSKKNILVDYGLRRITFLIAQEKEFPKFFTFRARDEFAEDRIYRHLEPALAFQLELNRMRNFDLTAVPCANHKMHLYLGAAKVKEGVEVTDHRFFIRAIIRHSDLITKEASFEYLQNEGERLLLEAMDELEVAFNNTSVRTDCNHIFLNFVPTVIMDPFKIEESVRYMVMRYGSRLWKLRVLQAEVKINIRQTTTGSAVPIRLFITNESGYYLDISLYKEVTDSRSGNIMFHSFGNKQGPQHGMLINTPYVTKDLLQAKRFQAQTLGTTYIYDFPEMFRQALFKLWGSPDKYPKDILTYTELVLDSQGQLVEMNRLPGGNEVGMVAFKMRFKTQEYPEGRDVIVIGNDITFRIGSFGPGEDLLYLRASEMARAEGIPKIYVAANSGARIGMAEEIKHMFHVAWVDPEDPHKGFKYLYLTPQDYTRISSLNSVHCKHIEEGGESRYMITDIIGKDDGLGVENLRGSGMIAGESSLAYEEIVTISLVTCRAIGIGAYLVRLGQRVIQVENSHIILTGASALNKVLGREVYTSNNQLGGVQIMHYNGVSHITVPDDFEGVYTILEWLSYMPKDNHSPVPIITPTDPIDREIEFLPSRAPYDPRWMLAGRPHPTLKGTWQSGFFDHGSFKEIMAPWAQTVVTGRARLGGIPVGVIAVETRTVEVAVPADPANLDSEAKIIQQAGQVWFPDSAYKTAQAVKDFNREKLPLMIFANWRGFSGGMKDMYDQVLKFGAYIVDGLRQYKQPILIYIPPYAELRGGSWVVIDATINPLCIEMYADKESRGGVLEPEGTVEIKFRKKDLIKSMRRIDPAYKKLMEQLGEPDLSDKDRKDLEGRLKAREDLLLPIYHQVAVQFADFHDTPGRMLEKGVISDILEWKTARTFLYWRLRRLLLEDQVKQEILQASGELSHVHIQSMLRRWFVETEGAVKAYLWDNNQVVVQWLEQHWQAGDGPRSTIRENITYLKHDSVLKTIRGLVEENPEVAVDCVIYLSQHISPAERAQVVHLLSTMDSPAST

| Papp at 0.5 h, 2 µM [1] | IC50 (Acetyl-CoA carboxylase 2) | IC50 (Acetyl-CoA carboxylase 1) | logD at 1 h [15] | Structure (SMILES) | also measured |
| --- | --- | --- | --- | --- | --- |
| 1.3 ×10⁻⁶ cm/s | 200 nM | 1500 nM |  | CC(C)(C)n1cc2c(n1)C(=O)CC1(CCN(C(=O)c3cccc(-c4cccc(C(=O)O)c4)c3)CC1)O2 |  |
|  | 190 nM | 1100 nM | -0.4 | CC(C)(C)n1cc2c(n1)C(=O)CC1(CCN(C(=O)c3ccnc(-c4ccc(C(=O)O)cc4)c3)CC1)O2 |  |
| 2.5 ×10⁻⁶ cm/s | 92 nM | 440 nM |  | CC(C)(C)n1cc2c(n1)C(=O)CC1(CCN(C(=O)c3cccc(-c4ccc(C(=O)O)cc4)c3)CC1)O2 |  |

Second part, the compound before the results:

| Structure (SMILES) | Papp at 0.5 h, 2 µM [1] | IC50 (Acetyl-CoA carboxylase 2) | IC50 (Acetyl-CoA carboxylase 1) | logD at 1 h [15] | also measured |
| --- | --- | --- | --- | --- | --- |
| CC(C)(C)n1cc2c(n1)C(=O)CC1(CCN(C(=O)c3ccc4[nH]nc(C(=O)O)c4c3)CC1)O2 | < 0.4 ×10⁻⁶ cm/s | 33 nM | 130 nM |  |  |
| Cc1nc2cc(C(=O)N3CCC4(CC3)CC(=O)c3c(c(C(=O)O)nn3C(C)C)C4)ccc2[nH]1 | 0.5 ×10⁻⁶ cm/s | 1200 nM | 12000 nM |  |  |
| CC(C)n1ncc2c1C(=O)CC1(CCN(C(=O)c3cc(-c4ccc(C(=O)O)cc4)nc(N(C)C)c3)CC1)C2.Cl |  |  |  |  | Kp uu at 6 h [2]: 79; concentration at 6 h [3]: 9920 ng/mL; Kp at 6 h [4]: 173; concentration at 6 h [5]: 57.4 ng/mL |
| CC(C)n1ncc2c1C(=O)CC1(CCN(C(=O)c3cc(-c4ccc(C(=O)O)cc4)nc(N(C)C)c3)CC1)C2 | 13 ×10⁻⁶ cm/s | 5.6 nM | 7.7 nM | 1.4 | solubility thermodynamic at 24 h [6]: 13 µM (≈ 6.7 µg/mL); solubility thermodynamic at 24 h [7]: 2 µM (≈ 1.03 µg/mL); solubility thermodynamic at 24 h [8]: 3 µM (≈ 1.55 µg/mL); AUC(0-t) [9]: 519 ng·h/mL; Cmax [10]: < 1 ng/mL; half-life [11]: 7.5 h; Vd [12]: 5.2 L/kg; clearance [13]: 31.3 mL/min/kg; uptake ratio at up to 3 µM (OATP1B3): 1.4; uptake ratio at up to 3 µM (OATP1B1): 2.1; hepatocyte CLint [14]: < 3 µL/min/1e6 cells; fraction unbound [16]: 0.026; fraction unbound (Rattus norvegicus [17]): 0.057 |
| COc1cc(C(=O)N2CCC3(CC2)CC(=O)c2c(cnn2C(C)C)C3)cc(-c2ccc(C(=O)O)cc2)n1 |  |  |  |  | Activity (Rattus norvegicus [18]): Active; Activity (Rattus norvegicus [19]): Dose-dependent effect; inhibition (Rattus norvegicus [20]): Dose-dependent effect; inhibition (Homo sapiens): inactive |
| CN(C)c1cc(C(=O)N2CCC3(CC2)CC(=O)c2nn(C(C)(C)C)cc2O3)cc(-c2ccc(C(=O)O)cc2)n1 | 0.5 ×10⁻⁶ cm/s | 9.4 nM | 17 nM | 0.8 | hepatocyte CLint [14]: 7.5 µL/min/1e6 cells |
